Consider 30 compounds from PMC10530161 (Bioorganic & medicinal chemistry, 2023).

“Also recorded” adds a separate entry of the source.

A short description of data set [1]: Mouse liver microsomal intrinsic clearance. The settings on record: for CLint scaled: mouse, liver microsomes, Intrinsinc Clearance mCLINT. The data set is classed as in vitro ADME. In outline: (§1)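 Intrinsic clearance was measured in human or mouse liver microsomes, depending on the line. Predicted hepatic clearance was then calculated from each species' intrinsic clearance using the well-stirred organ clearance model, with binding terms excluded. The work was done externally as in vitro DMPK studies.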

Data set [2] relates to SW620 colorectal cancer cells which overexpress claudin-1. Kind of data set: Cell survival assay in SW620 cells, single concentration 25 μM. The data set is classed as cell-based. The settings on record: for inhibition at 25 µM: Homo sapiens, SW-620, read-out: % inhibition at 25 uM; for activity in SW620 cell survival assay: SW620 cells, initial SAR survey at 25 μM.
A short description of data set [3]: Human liver microsomal intrinsic clearance. The settings on record: for CLint scaled: human, liver microsomes, Intrinsinc Clearance hCLINT. The data set is classed as in vitro ADME. The gist of the method:
as §1

In the next data set the target is CYP2C19 (Homo sapiens, UniProt P33261). Kind of data set: CYP inhibition, CYP2C19. The data set is classed as in vitro ADME.
Chain of CYP2C19 (P33261 whole entry): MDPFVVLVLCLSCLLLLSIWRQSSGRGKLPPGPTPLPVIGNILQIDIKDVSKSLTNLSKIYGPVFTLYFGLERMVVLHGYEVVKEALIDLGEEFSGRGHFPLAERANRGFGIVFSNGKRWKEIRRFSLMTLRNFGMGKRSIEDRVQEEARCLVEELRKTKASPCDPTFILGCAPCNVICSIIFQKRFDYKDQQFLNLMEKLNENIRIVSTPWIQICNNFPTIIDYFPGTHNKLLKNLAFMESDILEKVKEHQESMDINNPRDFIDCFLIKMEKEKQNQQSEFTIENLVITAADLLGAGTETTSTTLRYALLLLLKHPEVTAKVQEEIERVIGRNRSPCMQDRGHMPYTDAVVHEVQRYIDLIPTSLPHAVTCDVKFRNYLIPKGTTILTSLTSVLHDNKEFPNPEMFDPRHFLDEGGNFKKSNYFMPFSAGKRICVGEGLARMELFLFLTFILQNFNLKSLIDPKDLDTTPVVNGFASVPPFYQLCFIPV
In a further data set the target is CYP2D6 (Homo sapiens, UniProt P10635). Kind of data set: CYP inhibition, CYP2D6. The data set is classed as in vitro ADME.
Chain of CYP2D6 (P10635 whole entry): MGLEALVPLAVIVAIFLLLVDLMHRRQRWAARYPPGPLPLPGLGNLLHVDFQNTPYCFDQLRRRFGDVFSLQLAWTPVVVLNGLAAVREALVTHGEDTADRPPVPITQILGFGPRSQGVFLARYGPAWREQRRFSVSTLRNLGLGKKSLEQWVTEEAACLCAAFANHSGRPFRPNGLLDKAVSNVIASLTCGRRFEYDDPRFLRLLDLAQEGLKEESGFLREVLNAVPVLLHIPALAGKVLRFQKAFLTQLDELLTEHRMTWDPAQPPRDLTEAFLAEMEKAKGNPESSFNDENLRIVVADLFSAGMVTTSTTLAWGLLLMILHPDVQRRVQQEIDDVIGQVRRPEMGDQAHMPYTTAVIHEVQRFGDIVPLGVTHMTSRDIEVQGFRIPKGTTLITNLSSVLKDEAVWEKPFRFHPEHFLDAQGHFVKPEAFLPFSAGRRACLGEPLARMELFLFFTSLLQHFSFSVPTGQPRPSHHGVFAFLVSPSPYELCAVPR
The next data set concerns the target CYP3A4 (Homo sapiens, UniProt P08684). Nature of the data set: CYP inhibition, CYP3A4. Type of data set: in vitro ADME.
A further data set deals with IEC-6 cells. Kind of data set: General cytotoxicity, dose response in normal IEC-6 cells. The data set is classed as cell-based. The settings on record: control for general cytotoxicity.
A further data set relates to SW620 cells. Nature of the data set: Dose response assay in SW620 cells. The data set is classed as cell-based. Conditions: starting at 12.5 μM.
The test system of the next data set is colorectal cancer. The settings on record: in vivo mouse model; cited from earlier work.

Chain of CYP3A4 (P08684 whole entry): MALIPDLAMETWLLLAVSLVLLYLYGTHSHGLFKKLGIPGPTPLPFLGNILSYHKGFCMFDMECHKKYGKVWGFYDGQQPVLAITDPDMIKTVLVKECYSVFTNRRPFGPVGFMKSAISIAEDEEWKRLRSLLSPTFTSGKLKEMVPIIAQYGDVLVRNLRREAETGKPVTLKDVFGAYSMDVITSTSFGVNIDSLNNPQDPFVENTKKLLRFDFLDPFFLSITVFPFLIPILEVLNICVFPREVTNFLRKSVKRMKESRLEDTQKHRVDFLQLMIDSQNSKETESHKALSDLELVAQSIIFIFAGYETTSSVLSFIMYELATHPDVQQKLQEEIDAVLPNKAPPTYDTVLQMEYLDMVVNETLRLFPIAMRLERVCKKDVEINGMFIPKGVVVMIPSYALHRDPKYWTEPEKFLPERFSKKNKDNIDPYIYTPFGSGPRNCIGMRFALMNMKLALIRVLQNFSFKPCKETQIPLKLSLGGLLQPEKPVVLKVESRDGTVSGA

For the compound `O=C(NC(=O)c1ccc2ccccc2c1)Nc1ccc(-c2nc3ccccc3[nH]2)cc1` [compound 29], the intrinsic metabolic clearance (CLint scaled) in [1] was 365 mL/min/kg; in data set [3], 86.3 mL/min/kg. The inhibition at 25 µM in data set [2] amounted to 12.7%.
Regarding `O=C1c2ccccc2CCN1C(=S)Nc1ccc(-c2ncco2)cc1` [compound 39], the inhibition at 25 µM in data set [2] stood at 0.9%.
Take `COc1cc2ccccc2cc1C(=O)NC(=S)Nc1ccc(-c2nccs2)cc1` [compound 16]: in [1], the “stability in mouse liver microsomes” value was “moderately stable” and the intrinsic metabolic clearance (CLint scaled) was determined as 37.7 mL/min/kg. In data set [3], the “stability in human liver microsomes” value is on record as “instability” and the CLint scaled turned out to be 202 mL/min/kg.
Regarding `O=C(NC(=S)Nc1ccc(-c2nc3ccccc3o2)cc1)c1ccc2cccnc2c1` [compound 36], the inhibition at 25 µM in [2] was determined as 0%.
Consider `COc1ccccc1NC(=O)Nc1ccc(-c2nc3ccccc3[nH]2)cc1` [compound 40], for which the inhibition at 25 µM in [2] was 23.8%.
Take `COc1cc2ccccc2cc1C(=O)NC(=O)Nc1ccc(-c2nc3ccccc3[nH]2)cc1` [compound 23]: the CLint scaled in data set [1] is 236 mL/min/kg; in data set [3], 67.8 mL/min/kg. In [2], the inhibition at 25 µM stood at 90.8%.
For `COc1cc2ccccc2cc1C(=O)NC(=S)Nc1ccc(-c2cscn2)cc1` [compound 21], in data set [2], the inhibition at 25 µM was 29%.
With `COc1cc2ccccc2cc1C(=O)Nc1ccc(-c2nc3ccccc3s2)cc1` [compound 20], the inhibition at 25 µM in data set [2] was determined as 42.3%.
As for `COc1cc2ccccc2cc1C(=O)Nc1ncc(C(F)(F)F)s1` [compound 22], the inhibition at 25 µM in data set [2] worked out at 17.6%.
As to `COc1cc2ccccc2cc1C(=O)NC(=O)Nc1ccc(-c2nc3ccccc3o2)cc1` [compound 24], in data set [2], the inhibition at 25 µM amounted to 0%.
As to `O=C(NC(=S)Nc1ccc(-c2ncco2)cc1)c1ccc2cccnc2c1` [compound 37], the inhibition at 25 µM in [2] turned out to be 1.4%.
Turning to `COc1cc2ccccc2cc1C(=O)NC(=S)Nc1ccc(-c2nnco2)cc1` [compound 18], in data set [1], the “stability in mouse liver microsomes” value was “moderate stability”. Also, the intrinsic metabolic clearance (CLint scaled) was 38.2 mL/min/kg in data set [1] and below 20 mL/min/kg in [3]. The inhibition at 10 µM on CYP2C19, against CYP2D6 and against CYP3A4 was below 50% each time. For the same compound, in data set [3], the “stability in human liver microsomes” value is recorded as “regained the stability”.
Take `COc1cc2c(OC)cccc2cc1C(=O)NC(=S)Nc1ccc(-c2nc3ccccc3[nH]2)cc1` [compound 33]: the inhibition at 25 µM in [2] was determined as 37.6%.
Regarding `CCOc1cc2ccccc2cc1C(=O)NC(=S)Nc1ccc(-c2nc3ccccc3s2)cc1` [compound 31], the inhibition at 25 µM in data set [2] is 13%.
`COc1cc2ccccc2cc1C(=O)NC(=S)Nc1ccc(-c2nc3ccccc3[nH]2)cc1` [compound 10]: in [1], the “stability in mouse liver microsomes” value is on record as “moderate stability” and the CLint scaled turned out to be 42.7 mL/min/kg. Also, in [3], the “stability in human liver microsomes” value is on record as “moderate stability” and the CLint scaled worked out at 27.8 mL/min/kg.
On to `COc1cc2ccccc2cc1C(=O)NC(=S)Nc1ccc(-c2ncc[nH]2)cc1` [compound 15], for which, in data set [1], the “stability in mouse liver microsomes” value is “moderately stable”. In addition, the CLint scaled was found to be 57.8 mL/min/kg in data set [1] and 125 mL/min/kg in [3]. Further, the inhibition at 10 µM at CYP2C19, on CYP2D6 and against CYP3A4 was below 50% throughout. Besides, the “concentration at which cytotoxicity was shown” value in the data set on IEC-6 cells was 12.5 µM. In addition, the “stability in human liver microsomes” value in [3] was “instability”.
With `CCOc1cc2ccccc2cc1C(=O)NC(=S)Nc1ccc(-c2nc3ccccc3o2)cc1` [compound 30], the inhibition at 25 µM in data set [2] was 0%.
Regarding `COc1cc2ccccc2cc1C(=O)NC(=O)Nc1ccc(-c2nc3ccccc3s2)cc1` [compound 25], the inhibition at 25 µM in data set [2] turned out to be 0%.
The same measure, in the same setting: the value for `CC(C)Oc1cc2ccccc2cc1C(=O)NC(=S)Nc1ccc(-c2nc3ccccc3o2)cc1` [compound 32] was 17.2%.
With `COc1cc2ccccc2cc1C(=O)NC(=S)Nc1ccc(-c2nc3ccccc3s2)cc1` [compound 13], the “activity in SW620 cell survival assay” value in data set [2] was “not active”.
Consider `COc1cc2c(OC)cccc2cc1C(=O)NC(=S)Nc1ccc(-c2nc3ccccc3s2)cc1` [compound 34], for which the inhibition at 25 µM in [2] is 15.8%.
In the case of `COc1cc2ccccc2cc1C(=O)NC(=S)Nc1ccc(-c2nc3ccccc3s2)cn1` [compound 14], the “activity in SW620 cell survival assay” value in data set [2] is recorded as “not active”.
In the case of `O=C(NC(=S)Nc1ccc(-c2nc3ccccc3o2)cc1)c1ccc2ccccc2c1` [compound 28], in data set [1], the “stability in mouse liver microsomes” value is “moderate stability” and the intrinsic metabolic clearance (CLint scaled) turned out to be 53.4 mL/min/kg. Also, in the data set with SW620 cells, the “% cell survival” value is recorded as below 50%. In addition, in [2], the inhibition at 25 µM was determined as 76.4% and the “activity in SW620 cell survival assay” value is “active”. For the same compound, the “activity in in vivo model of colorectal cancer” value in the data set with colorectal cancer was “active; also recorded: antitumor and chemosensitizer activities”. Moreover, in data set [3], the “stability in human liver microsomes” value is on record as “moderate stability” and the CLint scaled is 32.4 mL/min/kg.
As for `O=C1c2ccccc2CCN1C(=S)Nc1ccc(-c2nc3ccccc3o2)cc1` [compound 38], the results for the CLint scaled in data set [1] and in data set [3] were 139 mL/min/kg and below 20 mL/min/kg, respectively.
With `COc1cc2ccccc2cc1C(=O)NC(=S)Nc1ccc(-c2ncon2)cc1` [compound 19], in data set [1], the “stability in mouse liver microsomes” value was “moderate stability” and the CLint scaled was found to be 46.2 mL/min/kg. For the same compound, in data set [2], the inhibition at 25 µM turned out to be 18.4% and the “activity in SW620 cell survival assay” value is “inactive”. Further, in data set [3], the “stability in human liver microsomes” value is recorded as “regained the stability” and the CLint scaled is below 20 mL/min/kg.
Turning to `COc1cc2ccccc2cc1C(=O)NC(=S)Nc1ccc(-c2nc3ccccc3o2)cc1` [compound 11], in [1], the “stability in mouse liver microsomes” value was “stable” and the intrinsic metabolic clearance (CLint scaled) was below 20 mL/min/kg. For the same compound, the “activity in SW620 cell survival assay” value in data set [2] is listed as “not active”. In data set [3], the “stability in human liver microsomes” value is “stable” and the CLint scaled was below 20 mL/min/kg.
`COc1cc2ccccc2cc1C(=O)NC(=S)Nc1ccc(-c2nc3ccccc3o2)cn1` [compound 12]: the “activity in SW620 cell survival assay” value in [2] is “not active”.
On to `COc1cc2ccccc2cc1C(=O)NC(=O)Nc1ccc(-c2nnco2)cc1` [compound 26], for which the inhibition at 25 µM in [2] came to 23.8%.
For the compound `COc1cc2ccccc2cc1C(=O)NC(=O)Nc1ccc(-c2cscn2)cc1` [compound 27], the CLint scaled amounted to 43.5 mL/min/kg in [1] and 92.8 mL/min/kg in data set [3]. Further, the inhibition at 25 µM in data set [2] came to 42.6%.
For the compound `O=C(NC(=S)Nc1ccc(-c2nc3ccccc3[nH]2)cc1)c1ccc2cccnc2c1` [compound 35], the inhibition at 25 µM in [2] is 0%.

In general, CLint scaled refers to the rate of metabolic loss divided by the concentration. Lower therefore signals slow turnover. One may read the inhibition as the drop in the measured response relative to a control, in per cent.
